In ChEMBL document CHEMBL2016555, “4-Methoxy-N-[2-(trifluoromethyl)biphenyl-4-ylcarbamoyl]nicotinamide: A Potent and Selective Agonist of S1P1” (ACS Med Chem Lett, 2011):
In brackets after ≈: the same amount, converted by molar mass. Blank lines part the entries; values can stand above or below the molecule they belong to.

Legend:
[1] = molecular target: T1, Sphingosine 1-phosphate receptor 1 (Homo sapiens, UniProt P21453); experiment: Agonist activity at human S1P1 expressed in U2OS cells coexpressing eGFP assessed as receptor internalization after 1 hr by microscopic analysis relative to 1-(4-(6-benzylbenzofuran-2-yl)-3-fluorobenzyl)azetidine-3-carboxylic acid; assay type: functional, cell-based
T1 sequence (P21453 whole entry, the tested form may be a part): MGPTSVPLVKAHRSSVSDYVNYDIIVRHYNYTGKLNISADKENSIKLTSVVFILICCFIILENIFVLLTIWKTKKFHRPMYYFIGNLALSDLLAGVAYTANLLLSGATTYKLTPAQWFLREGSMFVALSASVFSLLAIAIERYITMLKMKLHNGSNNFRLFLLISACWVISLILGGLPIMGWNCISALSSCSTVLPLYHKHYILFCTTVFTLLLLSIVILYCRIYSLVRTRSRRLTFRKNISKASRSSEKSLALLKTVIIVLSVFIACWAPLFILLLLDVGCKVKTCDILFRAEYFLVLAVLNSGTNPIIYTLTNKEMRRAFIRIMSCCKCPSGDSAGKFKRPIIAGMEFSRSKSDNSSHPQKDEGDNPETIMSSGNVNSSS
Summary of the method: (§1)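 Human S1P1–eGFP fusion protein expressed in U2OS cells; agonism read as receptor internalization; EC50 derived, efficacy expressed relative to 1-(4-(6-benzylbenzofuran-2-yl)-3-fluorobenzyl)azetidine-3-carboxylic acid at 1.0 μM.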

[2] = Intrinsic clearance in rat liver microsomes after 30 mins; assay type: ADME, Microsome; details: read-out: CLH
[3] = Solubility of the compound in phosphate buffer saline at pH 7.4; assay type: physicochemical; details: phosphate buffered saline
[4] = Solubility of the compound in simulated intestinal fluid; assay type: physicochemical
[5] = molecular target: T1, Sphingosine 1-phosphate receptor 1; experiment: Agonist activity at human S1P1 expressed in U2OS cells coexpressing eGFP assessed as receptor internalization after 1 hr by microscopic analysis; assay type: functional, cell-based; summary of the method: as §1
Rattus norvegicus [6] = experiment: Immunosuppressive activity in Lewis rat assessed as change in peripheral lymphocyte count at 1 mg/kg, po after 24 hrs relative to vehicle treated control; assay type: functional
Summary of the method: (§2)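 Female Lewis rats (N = 5/group) given one oral dose of 1 mg/kg (20% captisol, 1% HPMC, 1% pluronic F68, pH 2.1 with MSA); blood lymphocyte count and total plasma compound measured at 24 h; POC vs vehicle, ANOVA/Dunnett's test.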

[7] = Efflux ratio of apparent permeability across pig LLC-PK1 cells; assay type: ADME, cell-based, Sus scrofa
Summary of the method: (§3)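 Permeability across porcine proximal tubule LLC-PK1 cell monolayers; apparent permeability (Papp) and efflux ratio determined.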

[8] = Apparent permeability across pig LLC-PK1 cells; assay type: ADME, cell-based, Sus scrofa; summary of the method: as §3
Plasma = experiment: Plasma concentration in Lewis rat at 1 mg/kg, po at 24 hrs; assay type: ADME, organism-based; parameters: dose 1 mg/kg, route oral; details: in vivo, 24 h, BLD = below limit of detection; summary of the method: as §2
[9] = Solubility of the compound in 0.01 M aqueous HCl; assay type: physicochemical
[10] = molecular target: Sphingosine 1-phosphate receptor 2 (Homo sapiens, UniProt O95136); experiment: Agonist activity at human S1P2 expressed in CHO-K1 cells coexpressing Gq/i5 assessed as intracellular calcium release by fluorimetry; assay type: functional, cell-based
Chain of Sphingosine 1-phosphate receptor 2 (O95136 whole entry): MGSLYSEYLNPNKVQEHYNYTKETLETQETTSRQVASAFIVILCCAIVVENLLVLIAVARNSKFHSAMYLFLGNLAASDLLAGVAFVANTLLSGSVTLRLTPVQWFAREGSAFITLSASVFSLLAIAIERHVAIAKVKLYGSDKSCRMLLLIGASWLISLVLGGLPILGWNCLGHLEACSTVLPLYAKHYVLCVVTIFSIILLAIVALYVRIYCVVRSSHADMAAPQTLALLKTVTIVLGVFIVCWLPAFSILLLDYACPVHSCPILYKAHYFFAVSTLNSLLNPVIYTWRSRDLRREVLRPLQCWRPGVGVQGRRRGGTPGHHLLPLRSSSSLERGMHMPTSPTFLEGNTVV
Summary of the method: (§4)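 CHO-K1 cells expressing the human S1P receptor subtype plus chimeric Gq/i5; Ca2+ mobilization measured; efficacy relative to S1P at 0.20 μM; compounds not reaching >10% of control activity reported as > highest concentration tested.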

[11] = Half life in Sprague-Dawley rat at 1 mg/kg, iv; assay type: ADME, organism-based; parameters: dose 1 mg/kg, route intravenous; details: in vivo
PXR (NR1I2) = molecular target: T2, PXR (NR1I2) (Homo sapiens, UniProt O75469); experiment: Induction of human PXR at 10 uM relative to control; details: read-out: Activity
T2 sequence (O75469 whole entry): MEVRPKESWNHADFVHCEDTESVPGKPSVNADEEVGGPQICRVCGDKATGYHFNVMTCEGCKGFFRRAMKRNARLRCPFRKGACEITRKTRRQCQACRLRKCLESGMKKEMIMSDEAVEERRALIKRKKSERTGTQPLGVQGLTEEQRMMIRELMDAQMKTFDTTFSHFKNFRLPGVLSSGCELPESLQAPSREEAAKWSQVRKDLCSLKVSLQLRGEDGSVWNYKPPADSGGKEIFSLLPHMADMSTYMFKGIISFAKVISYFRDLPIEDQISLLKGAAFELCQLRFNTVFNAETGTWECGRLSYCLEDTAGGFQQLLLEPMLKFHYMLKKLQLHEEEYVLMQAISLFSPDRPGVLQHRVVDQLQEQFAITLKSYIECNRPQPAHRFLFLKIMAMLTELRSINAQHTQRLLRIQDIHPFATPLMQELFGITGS

Rattus norvegicus [12] = experiment: Immunosuppressive activity in po dosed Lewis rat assessed as change in peripheral lymphocyte count at 3 mg/kg, po after 24 hrs relative to vehicle treated control; assay type: functional
Summary of the method: (§5)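 Female Lewis rats dosed orally once at 0.30, 1.0 or 3.0 mg/kg (N = 5; 3.0 mg/kg group N = 3) in 20% HPBCD, 1% HPMC, 1% pluronic F68, pH 2.1 with MSA; blood lymphocytes and plasma concentration at 24 h; ANOVA/Dunnett's vs vehicle.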

[13] = Volume of distribution at steady state in Sprague-Dawley rat at 1 mg/kg, iv; assay type: ADME, organism-based; parameters: dose 1 mg/kg, route intravenous; details: in vivo, read-out: Vdss
[14] = molecular target: T3, Sphingosine 1-phosphate receptor 5 (Homo sapiens, UniProt Q9H228); experiment: Agonist activity at human S1P5 expressed in CHO-K1 cells coexpressing Gq/i5 assessed as calcium mobilization-induced bioluminescence change measured for 90 secs by fluorimetry; assay type: functional, cell-based; summary of the method: as §4
T3 sequence (Q9H228 whole entry): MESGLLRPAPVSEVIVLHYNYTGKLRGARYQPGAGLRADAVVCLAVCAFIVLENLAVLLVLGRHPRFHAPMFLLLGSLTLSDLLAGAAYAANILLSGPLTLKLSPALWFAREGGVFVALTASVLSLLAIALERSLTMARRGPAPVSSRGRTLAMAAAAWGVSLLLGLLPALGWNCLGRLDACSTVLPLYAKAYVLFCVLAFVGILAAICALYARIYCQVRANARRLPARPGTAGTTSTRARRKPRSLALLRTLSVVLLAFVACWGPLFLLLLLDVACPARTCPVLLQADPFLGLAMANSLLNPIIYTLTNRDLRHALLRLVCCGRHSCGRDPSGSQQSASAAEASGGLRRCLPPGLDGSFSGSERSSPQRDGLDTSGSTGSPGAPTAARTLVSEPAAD

[15] = Bioavailability in Sprague-Dawley rat at 3 mg/kg, po and 1 mg/kg, iv; assay type: ADME, organism-based; details: in vivo
Rattus norvegicus [16] = experiment: Toxicity in Sprague-Dawley rat assessed as weight loss at 50 mg/kg, po administered qd for 4 days; assay type: organism-based; parameters: dose 50 mg/kg, route oral; details: in vivo, 96 h
Summary of the method: (§6)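 Male Sprague-Dawley rats, N = 3/group, dosed orally once daily for 4 days at 50 or 200 mg/kg. Endpoints were mortality, clinical signs, body weight, and clinical chemistry including total bilirubin and cholesterol.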

Rattus norvegicus [17] = experiment: Toxicity in Sprague-Dawley rat assessed as increase in cholesterol level at 200 mg/kg, po administered qd for 4 days; assay type: organism-based; parameters: dose 200 mg/kg, route oral; details: in vivo, 96 h; summary of the method: as §6
[18] = molecular target: Sphingosine 1-phosphate receptor 3 (Homo sapiens, UniProt Q99500); experiment: Agonist activity at human S1P3 expressed in CHO-K1 cells coexpressing Gq/i5 assessed as intracellular calcium release by fluorimetry; assay type: functional, cell-based; summary of the method: as §4
Chain of Sphingosine 1-phosphate receptor 3 (Q99500 whole entry): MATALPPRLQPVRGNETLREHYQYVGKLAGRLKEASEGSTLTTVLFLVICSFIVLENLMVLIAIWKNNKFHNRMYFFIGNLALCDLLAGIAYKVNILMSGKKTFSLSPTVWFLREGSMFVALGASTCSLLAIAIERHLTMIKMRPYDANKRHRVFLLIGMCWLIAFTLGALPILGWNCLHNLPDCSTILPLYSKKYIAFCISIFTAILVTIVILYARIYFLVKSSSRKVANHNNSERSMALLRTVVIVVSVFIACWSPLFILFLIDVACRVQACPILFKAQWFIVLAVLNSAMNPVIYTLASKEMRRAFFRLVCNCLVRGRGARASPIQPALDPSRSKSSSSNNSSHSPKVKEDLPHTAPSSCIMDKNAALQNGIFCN

Rattus norvegicus [19] = experiment: AUC (0 to 48 hrs) in Sprague-Dawley rat at 100 mg/kg, po; assay type: ADME, organism-based, Plasma; parameters: time < 48 hr, dose 100 mg/kg, route oral; details: in vivo
[20] = Plasma protein binding in Sprague-Dawley rat in vitro by ultracentrifugation; details: read-out: PPB (converted)
[21] = AUC (0 to 48 hrs) in Sprague-Dawley rat at 1 mg/kg, iv; assay type: ADME, organism-based; parameters: time < 48 hr, dose 1 mg/kg, route intravenous; details: plasma
Rattus norvegicus [22] = experiment: Toxicity in Sprague-Dawley rat assessed as mortality at 200 mg/kg, po administered qd for 4 days; assay type: organism-based; parameters: dose 200 mg/kg, route oral; details: in vivo, 96 h; summary of the method: as §6
[23] = molecular target: T4, Sphingosine 1-phosphate receptor 4 (Homo sapiens, UniProt O95977); experiment: Agonist activity at human S1P4 expressed in CHO-K1 cells coexpressing Gq/i5 assessed as calcium mobilization-induced bioluminescence change after measured for 90 secs by fluorimetry; assay type: functional, cell-based
T4 sequence (O95977 whole entry): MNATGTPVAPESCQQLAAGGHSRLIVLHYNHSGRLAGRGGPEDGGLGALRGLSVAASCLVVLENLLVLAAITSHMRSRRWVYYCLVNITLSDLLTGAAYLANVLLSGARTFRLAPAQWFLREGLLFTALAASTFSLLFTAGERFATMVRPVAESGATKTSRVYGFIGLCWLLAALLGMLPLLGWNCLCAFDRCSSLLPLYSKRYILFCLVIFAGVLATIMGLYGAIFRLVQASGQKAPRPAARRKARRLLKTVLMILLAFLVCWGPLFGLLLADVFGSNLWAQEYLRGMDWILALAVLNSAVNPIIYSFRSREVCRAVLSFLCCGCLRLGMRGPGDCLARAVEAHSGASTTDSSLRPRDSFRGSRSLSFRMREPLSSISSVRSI

Rattus norvegicus [24] = experiment: Immunosuppressive activity in po dosed Lewis rat assessed as change in peripheral lymphocyte count after 24 hrs relative to vehicle treated control; assay type: functional, organism-based; summary of the method: as §5
[25] = Plasma concentration in Lewis rat at 3 mg/kg, po at 24 hrs; assay type: ADME, organism-based; parameters: dose 3 mg/kg, route oral; summary of the method: as §5
[26] = Clearance in Sprague-Dawley rat at 1 mg/kg, iv; assay type: ADME, organism-based; parameters: dose 1 mg/kg, route intravenous; details: in vivo
Rattus norvegicus [27] = experiment: Toxicity in Sprague-Dawley rat assessed as adverse clinical signs at 200 mg/kg, po administered qd for 4 days; assay type: organism-based; parameters: dose 200 mg/kg, route oral; details: in vivo, 96 h; summary of the method: as §6
Rattus norvegicus [28] = experiment: Toxicity in Sprague-Dawley rat assessed as increase in bilirubin level at 200 mg/kg, po administered qd for 4 days; assay type: organism-based; parameters: dose 200 mg/kg, route oral; details: in vivo, 96 h; summary of the method: as §6
Rattus norvegicus [29] = experiment: Toxicity in Sprague-Dawley rat assessed as weight loss at 200 mg/kg, po administered qd for 4 days; assay type: organism-based; parameters: dose 200 mg/kg, route oral; details: in vivo, 96 h; summary of the method: as §6
Cytochrome P450 2D6 = Cytochrome P450 2D6 (Homo sapiens, UniProt P10635); experiment: Inhibition of human CYP2D6; assay type: ADME
Chain of Cytochrome P450 2D6 (P10635 whole entry): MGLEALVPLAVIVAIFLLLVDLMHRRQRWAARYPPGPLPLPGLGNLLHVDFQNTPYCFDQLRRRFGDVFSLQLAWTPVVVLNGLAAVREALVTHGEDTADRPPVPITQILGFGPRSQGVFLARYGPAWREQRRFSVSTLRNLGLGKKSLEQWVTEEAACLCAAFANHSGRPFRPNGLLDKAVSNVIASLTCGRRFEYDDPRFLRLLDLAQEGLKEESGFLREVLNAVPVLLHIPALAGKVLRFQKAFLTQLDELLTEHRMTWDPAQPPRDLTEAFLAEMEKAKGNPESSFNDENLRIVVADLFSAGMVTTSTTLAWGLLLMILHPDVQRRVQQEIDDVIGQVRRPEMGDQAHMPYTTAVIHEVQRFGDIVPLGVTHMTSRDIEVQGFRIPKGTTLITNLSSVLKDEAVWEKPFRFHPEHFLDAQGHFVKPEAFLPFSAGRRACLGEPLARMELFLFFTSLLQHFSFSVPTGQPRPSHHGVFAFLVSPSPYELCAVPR

Rattus norvegicus [30] = experiment: Toxicity in Sprague-Dawley rat assessed as clinical signs at 50 mg/kg, po administered qd for 4 days; assay type: organism-based; parameters: dose 50 mg/kg, route oral; details: in vivo, 96 h; summary of the method: as §6
[31] = AUC (0 to 48 hrs) in Sprague-Dawley rat at 3 mg/kg, po; assay type: ADME, organism-based; parameters: time < 48 hr, dose 3 mg/kg, route oral; details: plasma
[32] = molecular target: T3, Sphingosine 1-phosphate receptor 5; experiment: Agonist activity at human S1P5 expressed in CHO-K1 cells coexpressing Gq/i5 assessed as calcium mobilization-induced bioluminescence change measured for 90 secs by fluorimetry relative to S1P; assay type: functional, cell-based; summary of the method: as §4
[33] = Plasma concentration in Lewis rat at 0.3 mg/kg, po at 24 hrs; assay type: ADME, organism-based; parameters: dose 0.3 mg/kg, route oral; summary of the method: as §5
[34] = molecular target: Voltage-gated inwardly rectifying potassium channel KCNH2 (Homo sapiens, UniProt Q12809); experiment: Inhibition of human ERG
Chain of Voltage-gated inwardly rectifying potassium channel KCNH2 (Q12809 whole entry): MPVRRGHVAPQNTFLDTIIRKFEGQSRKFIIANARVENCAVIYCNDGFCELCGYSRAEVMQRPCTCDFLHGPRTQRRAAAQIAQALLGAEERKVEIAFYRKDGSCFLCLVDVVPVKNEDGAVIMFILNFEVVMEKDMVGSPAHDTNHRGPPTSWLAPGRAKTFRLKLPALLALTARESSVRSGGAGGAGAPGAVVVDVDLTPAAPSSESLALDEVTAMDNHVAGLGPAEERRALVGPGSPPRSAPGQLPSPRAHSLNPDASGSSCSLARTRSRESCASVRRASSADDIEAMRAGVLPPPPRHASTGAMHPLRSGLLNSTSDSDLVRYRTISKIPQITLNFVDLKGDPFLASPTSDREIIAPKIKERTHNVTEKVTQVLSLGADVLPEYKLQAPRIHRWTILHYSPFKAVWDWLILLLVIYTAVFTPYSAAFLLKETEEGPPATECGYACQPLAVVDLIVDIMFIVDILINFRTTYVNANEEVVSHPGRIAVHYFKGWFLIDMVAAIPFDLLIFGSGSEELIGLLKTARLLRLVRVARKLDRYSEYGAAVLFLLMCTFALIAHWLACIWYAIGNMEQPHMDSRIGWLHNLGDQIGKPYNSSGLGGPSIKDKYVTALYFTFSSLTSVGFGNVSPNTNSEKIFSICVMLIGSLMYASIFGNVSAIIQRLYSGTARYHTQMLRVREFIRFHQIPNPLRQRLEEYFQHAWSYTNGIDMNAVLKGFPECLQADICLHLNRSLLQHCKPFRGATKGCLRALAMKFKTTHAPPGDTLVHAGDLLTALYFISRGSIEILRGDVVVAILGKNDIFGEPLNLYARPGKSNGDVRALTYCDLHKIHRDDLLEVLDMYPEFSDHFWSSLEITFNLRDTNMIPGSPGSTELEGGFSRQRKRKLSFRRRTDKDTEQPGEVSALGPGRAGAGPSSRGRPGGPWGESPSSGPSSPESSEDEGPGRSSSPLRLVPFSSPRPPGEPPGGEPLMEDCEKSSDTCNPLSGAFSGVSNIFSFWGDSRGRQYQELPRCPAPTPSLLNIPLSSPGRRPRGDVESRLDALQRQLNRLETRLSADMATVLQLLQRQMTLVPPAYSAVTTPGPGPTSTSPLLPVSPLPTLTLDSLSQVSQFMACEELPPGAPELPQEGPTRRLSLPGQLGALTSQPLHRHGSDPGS

Rattus norvegicus [35] = experiment: Toxicity in Sprague-Dawley rat assessed as increase in bilirubin level at 50 mg/kg, po administered qd for 4 days; assay type: organism-based; parameters: dose 50 mg/kg, route oral; details: in vivo, 96 h; summary of the method: as §6
Rattus norvegicus [36] = experiment: Toxicity in Sprague-Dawley rat assessed as mortality at 50 mg/kg, po administered qd for 4 days; assay type: organism-based; parameters: dose 50 mg/kg, route oral; details: in vivo, 96 h; summary of the method: as §6

Efficacy [1]: 110% | microsomal CLint [2]: < 14 µL/min/mg | solubility [3]: < 1 µg/mL | solubility [4]: 6.9 µg/mL (≈ 18.1 µM) | EC50 [5]: 0.014 µM | efflux ratio [7]: 1 | Papp [8]: 2.1 ×10⁻⁶ cm/s | Cp (Plasma): BLD | solubility [9]: < 1 µg/mL
Structure (SMILES): COc1ccccc1C(=O)NC(=O)Nc1ccc(C(C)C)c(C(F)(F)F)c1
Activity (Rattus norvegicus [6]): -16%

Structure (SMILES): COc1ccncc1C(=O)NC(=O)Nc1ccc(-c2ccccc2)c(C(F)(F)F)c1
EC50 [10]: > 25 µM | Efficacy [1]: 96% | half-life [11]: 19 h | microsomal CLint [2]: < 14 µL/min/mg | activity at 10 µM (PXR (NR1I2)): 3.7% | Activity (Rattus norvegicus [12]): 81% | Vd [13]: 6.3 L/kg | EC50 [14]: 4.3 µM | bioavailability [15]: 140% | Activity (Rattus norvegicus [16]): Non-toxic | Activity (Rattus norvegicus [17]): Toxic | EC50 [18]: > 25 µM | AUC (Rattus norvegicus [19]): 350000 ng·h/mL | Activity (Rattus norvegicus [6]): -67% | fraction unbound [20]: 0.05 | AUC(0-t) at 48 h [21]: 3400 ng·h/mL | Activity (Rattus norvegicus [22]): Non-toxic | EC50 [23]: > 50 µM | Activity (Rattus norvegicus [24]): Dose-dependent effect | concentration at 24 h [25]: 160 ng/mL | clearance [26]: 4.17 mL/min/kg | Activity (Rattus norvegicus [27]): Non-toxic | Activity (Rattus norvegicus [28]): Toxic | Activity (Rattus norvegicus [29]): Non-toxic | IC50 (Cytochrome P450 2D6): > 30 µM | Activity (Rattus norvegicus [30]): Non-toxic | AUC(0-t) at 48 h [31]: 13000 ng·h/mL | Efficacy [32]: 58% | concentration at 24 h [33]: 17 ng/mL | IC50 [34]: > 10 µM | Activity (Rattus norvegicus [35]): Toxic | Activity (Rattus norvegicus [36]): Non-toxic
